From ChEMBL document CHEMBL4017509, “A Dual Modulator of Farnesoid X Receptor and Soluble Epoxide Hydrolase To Counter Nonalcoholic Steatohepatitis” (J Med Chem, 2017) come the findings set out here.

Series [1] has as its target T1, Bile acid receptor (Homo sapiens, UniProt Q96RI1).
T1 sequence (Q96RI1 whole entry): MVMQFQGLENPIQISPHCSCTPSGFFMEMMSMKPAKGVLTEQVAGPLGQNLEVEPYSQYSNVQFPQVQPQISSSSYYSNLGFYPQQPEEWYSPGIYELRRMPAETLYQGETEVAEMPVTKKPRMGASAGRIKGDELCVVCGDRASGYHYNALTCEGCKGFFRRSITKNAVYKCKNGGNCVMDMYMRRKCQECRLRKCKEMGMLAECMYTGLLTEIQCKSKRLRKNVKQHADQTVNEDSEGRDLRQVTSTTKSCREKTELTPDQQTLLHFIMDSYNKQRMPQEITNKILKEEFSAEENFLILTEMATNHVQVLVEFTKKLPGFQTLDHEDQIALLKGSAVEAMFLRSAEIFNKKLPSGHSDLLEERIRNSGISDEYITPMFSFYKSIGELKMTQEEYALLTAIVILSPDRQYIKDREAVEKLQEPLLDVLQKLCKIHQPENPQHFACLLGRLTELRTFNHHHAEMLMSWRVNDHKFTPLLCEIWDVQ
As to the kind of experiment: Transactivation of human FXR expressed in human HeLa cells co-expressing BSEP after 24 hrs by dual-glo luciferase reporter gene assay. Type of series: cell-based. The method in brief: (§1)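 HeLa cells in DMEM/10% FCS at 37 °C, 5% CO2; switched to 0.5% charcoal-stripped FCS before calcium phosphate co-transfection with pcDNA3-hFXR, pSG5-hRXR, BSEP promoter–firefly luciferase reporter and pRL-SV40 renilla. Compound in 0.1% DMSO, phenol red-free medium, 24 h.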
Background: Reporter assays use an easily measured gene product as a stand-in for the process of interest.

Series [2] concerns the target T2, Bile acid receptor (Homo sapiens) (UniProt Q96RI1).
T2 sequence (whole entry): T1 sequence (Q96RI1 whole entry)
As to the kind of experiment: Transactivation of human FXR expressed in human HeLa cells co-expressing BSEP at 50 uM after 24 hrs by dual-glo luciferase reporter gene assay relative to GW4064. In kind it is cell-based. The method in brief: as §1

Series [3] concerns the target T3, Bifunctional epoxide hydrolase 2 (Homo sapiens, UniProt P34913).
T3 sequence (P34913 whole entry): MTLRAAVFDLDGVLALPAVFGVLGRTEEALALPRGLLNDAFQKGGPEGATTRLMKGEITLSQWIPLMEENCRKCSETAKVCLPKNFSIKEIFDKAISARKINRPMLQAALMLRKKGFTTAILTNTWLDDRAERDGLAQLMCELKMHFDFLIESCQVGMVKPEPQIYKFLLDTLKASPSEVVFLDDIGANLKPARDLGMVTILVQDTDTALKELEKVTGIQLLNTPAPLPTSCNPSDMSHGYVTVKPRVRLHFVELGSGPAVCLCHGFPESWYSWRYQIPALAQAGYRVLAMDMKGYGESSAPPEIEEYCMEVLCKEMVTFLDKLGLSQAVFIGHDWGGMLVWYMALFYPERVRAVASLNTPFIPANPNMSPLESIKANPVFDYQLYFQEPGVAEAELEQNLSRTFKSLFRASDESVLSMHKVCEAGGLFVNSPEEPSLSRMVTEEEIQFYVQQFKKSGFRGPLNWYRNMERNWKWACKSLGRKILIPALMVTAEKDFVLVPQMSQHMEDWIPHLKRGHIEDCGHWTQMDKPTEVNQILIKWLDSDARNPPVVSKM
As to the kind of experiment: Inhibition of recombinant human sEH using PHOME as substrate preincubated for 30 mins followed by substrate addition measured for 30 mins by fluorescence photometric method. Particulars: read-out: IC50. The gist of the method: (§2)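 Recombinant human sEH in Bis-Tris buffer pH 7, 0.1 mg/mL BSA, 0.01% Triton X-100 (final), preincubated 30 min at room temperature with compound (1% DMSO final). PHOME added at 50 μM final; 6-methoxynaphthaldehyde fluorescence read each minute for 30 min.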

Series [4] is described as follows: Aqueous solubility of compound at 5 mg after 24 hrs by HPLC analysis. Type of series: physicochemical.
For series [5], the target named is T4, Bifunctional epoxide hydrolase 2 (Homo sapiens) (UniProt P34913).
T4 sequence (whole entry): T3 sequence (P34913 whole entry)
As to the kind of experiment: Inhibition of recombinant human sEH at 50 uM using PHOME as substrate preincubated for 30 mins followed by substrate addition measured for 30 mins by fluorescence photometric method. The gist of the method:
as §2

Series [6] relates to Liver. As to the kind of experiment: Drug level in Sprague-Dawley rat liver microsomes treated with 4-(tert-Butyl)-N-(2-chloro-4-(methylsulfonamido)benzyl)-benzamide at 10 uM preincubated with NADPH regenerating system for 5 mins followed by addition of liver microsomes by LC-MS/MS method. In kind it is ADME, microsome. For orientation: Liver microsomes are a subcellular fraction often used to study metabolism.

Series [7] deals with T1, Bile acid receptor. As to the kind of experiment: Transactivation of FXR in human HepG2 cells assessed as CYP7A1 mRNA expression at 3 uM after 8 to 16 hrs by SYBR green based qRT-PCR analysis relative to DMSO control. In kind it is ADME, cell-based. The method in brief:
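HepG2 cells treated 8 or 16 h with compound or 0.1% DMSO, washed in cold PBS, RNA extracted; SYBR Green qRT-PCR in duplicate, ≥4 independent experiments (n = 3 for CD36/FAM3A). ΔΔCt method with GAPDH reference; expression as % of vehicle (100%). Pioglitazone 1 μM used as positive control for the PPARγ genes.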

Series [8] concerns the target T4, Bifunctional epoxide hydrolase 2 (Homo sapiens). As to the kind of experiment: Inhibition of sEH in primary human monocytes-derived macrophages assessed as reduction in LPS-stimulated IL-12p70 release at 10 uM after 16 hrs by cytometric bead array method. Type of series: cell-based. The method in brief: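 Blood monocytes isolated by dextran sedimentation and Nycoprep gradient, adherence-selected 1 h, differentiated with GM-CSF 10 ng/mL for 7 days plus IFNγ 10 ng/mL for last 48 h. Stimulated with LPS 100 ng/mL plus compound for 16 h; supernatant IL-10 and IL-12p70 measured by cytometric bead array flow cytometry.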

Series [9] has the same target. As to the kind of experiment: Inhibition of sEH in human HepG2 cells assessed as NF-kappaB mRNA expression at 10 uM after 8 to 16 hrs by SYBR green based qRT-PCR analysis relative to DMSO control. Type of series: cell-based. In general terms: In qPCR the cycle at which signal appears reflects the starting amount.
For series [10] the target is unchanged. As to the kind of experiment: Inhibition of sEH in human HepG2 cells assessed as NF-kappaB mRNA expression at 1 uM after 8 to 16 hrs by SYBR green based qRT-PCR analysis relative to DMSO control. In kind it is cell-based. The method in brief:
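HepG2 cells treated with compound or 0.1% DMSO vehicle; NF-κB mRNA quantified by SYBR Green qRT-PCR, comparative ΔΔCt with GAPDH reference; expressed as % of vehicle (100%).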

The target in series [11] is T2, Bile acid receptor (Homo sapiens). As to the kind of experiment: Transactivation of FXR in human HepG2 cells assessed as BSEP mRNA expression at 1 uM after 8 to 16 hrs by SYBR green based qRT-PCR analysis relative to DMSO control. Type of series: cell-based. The gist of the method:
(§3)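 HepG2 cells incubated with test compound (0.1 and 1 μM) or 0.1% DMSO for 8 or 16 h, washed in cold PBS, RNA extracted; target mRNA by SYBR Green qRT-PCR, duplicate samples, ≥4 independent experiments; comparative ΔΔCt with GAPDH reference, vehicle set as 100%.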

For series [12] the target is unchanged. As to the kind of experiment: Transactivation of FXR in human HepG2 cells assessed as SHP mRNA expression at 1 uM after 8 to 16 hrs by SYBR green based qRT-PCR analysis relative to DMSO control. In kind it is cell-based. The method in brief:
as §3

Series [13] shares this target. As to the kind of experiment: Transactivation of FXR in human HepG2 cells assessed as SREBP1c mRNA expression at 1 uM after 8 to 16 hrs by SYBR green based qRT-PCR analysis relative to DMSO control. In kind it is cell-based. The gist of the method: as §3
Series [14] shares this target. As to the kind of experiment: Transactivation of FXR in human HepG2 cells assessed as FGF19 mRNA expression at 1 uM after 8 to 16 hrs by SYBR green based qRT-PCR analysis relative to DMSO control. In kind it is cell-based. The gist of the method:
as §3

Series [15] addresses T4, Bifunctional epoxide hydrolase 2 (Homo sapiens). As to the kind of experiment: Inhibition of sEH in human HuT-78 cells assessed as reduction in Pam3CSK4-stimulated TNFalpha release preincubated for 24 hrs followed by Pam3CSK4 addition measured after 18 hrs by ELISA. In kind it is cell-based. The method in brief:
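HuT-78 cells in RPMI 1640 with 10% heat-inactivated FCS, 2.0 × 10^6 cells/well, exposed to compound (0.1% DMSO) for 24 h; medium then replaced with fresh compound plus Pam3CSK4 20 ng/mL for 18 h; supernatant TNFα measured by ELISA (absorbance 450 nm); each concentration repeated independently at least three times.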

For series [16] the target is unchanged. As to the kind of experiment: Inhibition of sEH in primary human monocytes-derived macrophages assessed as reduction in LPS-stimulated IL-12p70 release at 1 uM after 16 hrs by cytometric bead array method. In kind it is cell-based. The method in brief:
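Human blood monocytes isolated by dextran sedimentation/Nycoprep and adherence, differentiated to macrophages with GM-CSF 10 ng/mL for 7 days plus IFNγ 10 ng/mL for final 48 h; stimulated with LPS 100 ng/mL together with compound for 16 h; supernatant IL-12p70 measured by cytometric bead array on flow cytometer.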

Activity calls are given as the source filed them. The calls are words filed in the database; no cut-off is given here.

Usually EC50 stands for the midpoint of the concentration-response curve. Low readings indicate greater potency, high ones weaker potency. The Emax is the greatest response seen or fitted, relative to the assay's reference. Broadly, the IC50 is the midpoint of a concentration-inhibition curve. In general, solubility refers to the dissolved amount per volume that the medium holds. Higher therefore signals a readily soluble substance. For the compound `CC(C)(C)c1ccc(C(=O)NCc2ccc(NC(=O)C(F)(F)F)cc2Cl)cc1`, the EC50 in [1] came to 14 nM. Moreover, in series [2], the Emax is 21%. For the same compound, in series [3], the IC50 is 8.9 nM. In [4], this compound gave a solubility at 24 h of less than 0.1 µg/mL.
The term inhibition denotes how much of the control response was suppressed. Take `CC(NC(=O)c1ccc(C(C)(C)C)cc1)c1ccc(C(=O)O)cc1` (stereo not given): a half-maximal effect in [1] (EC50) was put at 76 nM. The same compound returned an Emax in series [2] of 24%. The inhibition in series [5] worked out at 37%.
`O=C(O)c1ccc(CNC(=O)c2ccc3ccccc3c2)cc1` yielded an EC50 in series [1] of 1360 nM. The compound also registered a maximum response (Emax) in series [2] of 18%. For the same compound, the inhibition in series [5] was 45%.
The corresponding values for `Cc1ccc(C(=O)NCc2ccc(C(=O)O)cc2)cc1C` are 320 nM, 12% and 52%.
On to `Cc1cc(CNC(=O)c2ccc(C(C)(C)C)cc2)ccc1C(=O)O`, for which the EC50 in series [1] was determined as 160 nM. For the same compound, the Emax in [2] was determined as 14%. Besides, the inhibition in series [5] was 53%.
With `CC(C)(C)c1ccc(C(=O)NCc2ccc(N)cc2Cl)cc1`, the Drug metabolism entry in series [6] is “Metabolite_Detected”.
On to `CC(C)c1onc(-c2c(Cl)cccc2Cl)c1COc1ccc(/C=C/c2cccc(C(=O)O)c2)c(Cl)c1`, for which the Activity in series [7] stood at 0.03%.
For `CC(C)(CO)c1ccc(C(=O)NCc2ccc(NS(C)(=O)=O)cc2Cl)cc1`, the Drug metabolism result in series [6] is reported as “Metabolite_Detected”.
On to `O=C(Nc1ccc(I)cc1)NC1CCCCC1`, for which the inhibition entry in series [8] was “Active”. For the same compound, in series [9], the inhibition amounted to 22.9%.
Consider `C[C@@H]1C[C@H]2[C@@H]3CCC4=CC(=O)C=C[C@]4(C)[C@@]3(F)[C@@H](O)C[C@]2(C)[C@@]1(O)C(=O)CO`, for which the inhibition in [10] is 59.4%.
In the case of `COc1ccc(C(=O)NCc2ccc(C(=O)O)cc2)cc1OC`, in series [1], it took 370 nM to reach a half-maximal effect (EC50). The compound further yielded an Emax in series [2] of 18%. The inhibition in series [5] is 26%.
The compound `CC(C)(C)c1ccc(C(=O)NCc2cccc(C(=O)O)c2)cc1` registered an EC50 in [1] of 1700 nM. The compound also returned an Emax in series [2] of 14%. The inhibition in series [5] was determined as 26%.
As for `CC[C@H]1[C@@H](O)[C@@H]2[C@H](CC[C@]3(C)[C@@H]([C@H](C)CCC(=O)O)CC[C@@H]23)[C@@]2(C)CC[C@@H](O)C[C@@H]12`, the Activity in series [11] was found to be 970%; in series [12], 416%; in series [13] it was 51%; in [14], 640%. The inhibition in [10] came to 29%. Moreover, in [15], the inhibition entry was “inactive”. The inhibition entry in series [16] was “Active”.
